Hits are enriched below; roughly 2.9% of the tested compounds scored in any of these assays.
SENP8 block-1 – human SENP8 protease inhibitors, primary screen, biochemical, fluorescence, Nedd8 protein substrate, uHTS. Sentrin-specific protease 8 (Homo sapiens), Q96LD8. recombinant SENP8. inhibition, % at 20 µM. 360,000 compounds, 0.64% hits. AID 602440, 2012; in the data active = inhibition mostly above about 40%, no sharp cut-off; inactive = mostly below about 27%
Target sequence (Q96LD8 whole entry, looked up): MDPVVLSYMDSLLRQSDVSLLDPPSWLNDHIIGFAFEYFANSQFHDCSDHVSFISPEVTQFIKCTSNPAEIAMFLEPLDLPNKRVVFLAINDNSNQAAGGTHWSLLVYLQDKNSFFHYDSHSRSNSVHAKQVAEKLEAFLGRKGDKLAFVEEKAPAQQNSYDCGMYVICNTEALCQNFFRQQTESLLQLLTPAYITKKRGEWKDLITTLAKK
HSP90 refold inh – HSP90 inhibitors, primary screen, cell lysate, luminescence. Rabbit reticulocyte lysate, luciferase refolding luminescence, 3 h. inhibition, % at 5.6 µM. 290,000 compounds, 0.91% hits. AID 1789, 2009;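 active = inhibition above the screen-wide mean plus 3 SD, computed separately per campaign, cut at about 16% in these data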;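 also: inhibitors lower the luminescence because luciferase stays unfolded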
SENP6 inh – SENP6 protease inhibitors, primary screen, biochemical, luminescence, uHTS; Sentrin-specific protease 6 (Homo sapiens), Q9GZR1; Recombinant SENP6 catalytic domain, aminoluciferin luminescence; inhibition, % at 10 µM; 330,000 compounds, 1.8% hits; AID 2599, 2010;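 active = inhibition above about 50% at the single tested dose, limit read from the data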
SENP7 block – SENP7 protease inhibitors, primary screen, biochemical, luminescence, uHTS. recombinant SENP7, Z-RLRGG-aminoluciferin luminescence, 40 min. inhibition, % at 5 µM. 330,000 compounds, 1.5% hits;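 active = inhibition above about 50% at the single test dose, limit read from the data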
Target sequence (Q9BQF6 706-1050 limits assumed): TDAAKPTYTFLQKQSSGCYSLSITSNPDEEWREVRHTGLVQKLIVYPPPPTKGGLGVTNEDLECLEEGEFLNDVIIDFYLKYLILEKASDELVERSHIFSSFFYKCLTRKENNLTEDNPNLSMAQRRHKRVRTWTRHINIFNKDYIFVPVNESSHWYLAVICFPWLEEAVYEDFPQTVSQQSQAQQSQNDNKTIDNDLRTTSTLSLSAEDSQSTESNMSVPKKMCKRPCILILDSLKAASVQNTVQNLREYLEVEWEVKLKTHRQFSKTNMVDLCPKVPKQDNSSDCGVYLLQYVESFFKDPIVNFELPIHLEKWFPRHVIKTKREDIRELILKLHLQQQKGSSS
SENP8 block-2 – SENP8 protease inhibitors, primary screen, biochemical, luminescence. Sentrin-specific protease 8 (Homo sapiens), Q96LD8. purified SENP8, Z-RLRGG-aminoluciferin cleavage. inhibition, % at 10 µM. 330,000 compounds, 1.2% hits; in the data active = inhibition above about 50%
SENP1 inh – human SENP1 catalytic domain inhibitors, primary screen, biochemical, FRET, uHTS. recombinant SENP1 catalytic domain, CyPet-SUMO1-YPet FRET cleavage. inhibition, % at 10 µM. 360,000 compounds, 0.21% hits;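 active = inhibition at least 30% at 10 µM, raw YFP signal under a set limit, fluorescence ratio 0.5 to 1.5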
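Test system: human SENP1 catalytic domain; medium: Tris pH 8 buffer plus EDTA, NaCl, BME, BSA, NP40, catalase; incubation: 50 min reaction at room temperature; technique: FRET, CFP and YFP emission; controls: no-enzyme low control and enzyme-plus-DMSO high control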
HSP90 confirm – HSP90 inhibitors, confirmation, cell lysate, luminescence; shares compounds with HSP90 refold inh; rabbit reticulocyte lysate, luciferase refolding luminescence, 3 h; inhibition, % at 5.9 µM; 2,300 compounds, 64% hits; AID 1846, 2009; in the data active = inhibition above about 18%
luciferase ctr – firefly luciferase inhibitors, HSP90 counter-screen, confirmation, artefact control for HSP90 inhibitor project, biochemical, luminescence, triplicate; purified native firefly luciferase; 2,300 compounds, 48% hits; shares compounds with HSP90 refold inh; inhibition, % at 5.9 µM;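 active = inhibition above the mean inhibition of all tested sample wells plus 3 SD, cut at about 10% in these data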
A number is an active result; 0 = inactive; - = no result given.

SMILES	SENP8 block-1	HSP90 refold inh	SENP6 inh	SENP7 block	SENP8 block-2	SENP1 inh	HSP90 confirm	luciferase ctr
Cc1cc(C(=O)N2CCCC(N3CCN(c4cccc(Cl)c4)CC3)C2)nn1C (centres undefined)	0	0	0	0	0	0	-	-
C/C(=N\Nc1ccc(Cl)c(C(=O)O)c1)c1ccc(Br)s1	0	22	0	0	0	0	0	0
COc1ccccc1C(=O)Nc1nc2ccccc2s1	0	90.8	99.7	100.0	97.5	0	96.2	93.1
Cc1ccc(S(=O)(=O)N(C)C[C@@H]2Oc3ccc(NS(C)(=O)=O)cc3CC(=O)N([C@H](C)CO)C[C@@H]2C)cc1	0	-	0	0	0	0	-	-
COc1ccc2oc(C(=O)N3CCN(C(c4ccccc4)c4ccccc4)CC3)c(C)c2c1	0	-	0	0	0	0	-	-
COc1ccc(/C=C(\NC(=O)c2ccc(OC)cc2)C(=O)Nc2ccccc2C(=O)O)cc1	0	0	0	0	0	0	-	-
O=C(COC(=O)c1ccc[n+]([O-])c1)Nc1ccc(Cl)cc1[N+](=O)[O-]	0	-	0	0	0	0	-	-
Cc1ccc2oc(=O)c(/C=C(\O)c3ccco3)nc2c1	0	37	0	0	0	0	37	0
CC(=O)Nc1ccc(S(=O)(=O)Nc2ccc3nc(C)sc3c2)cc1	0	-	0	0	0	0	-	-
O=C(/C=C/c1cn(CC(O)CN2CCCCC2)c2ccccc12)c1ccccc1 (centres undefined)	0	0	-	-	-	0	-	-
Cn1cccc1-c1cc(C(=O)N/N=C/c2ccc(Cl)cc2)[nH]n1	0	19	0	0	0	0	0	0
CCCCOCCCNC(=O)C[C@@H]1C[C@@]2(C(=O)OCC)CCC=C2N(CCC2=CCCCC2)C1=O	0	-	-	-	-	0	-	-
CC(=O)Nc1cccc(-c2csc(C(O)c3ccccc3)n2)c1 (centres undefined)	0	-	-	-	-	0	-	-
O=[N+]([O-])/C(=C\Nc1ccccc1)S(=O)(=O)c1ccccc1	0	18.1	0	0	0	0	0	0
CCn1cc(C(=O)NC2CCc3ccccc32)c(=O)c2ccc(C)nc21 (centres undefined)	-	27	-	-	-	-	0	0
Oc1ccccc1Nc1nc(NCc2ccco2)c2ccccc2n1	0	28	0	0	0	0	0	0
C=CCc1c(C)nc(-c2ccccc2)nc1N/N=C/c1ccccc1	0	0	0	0	0	0	-	-
O=C(Nc1cc2nn(-c3ccccc3)nc2cc1Cl)c1ccco1	0	0	0	0	0	0	-	-
Cc1cc(Cl)ccc1OCC(=O)N(Cc1cccs1)C1CCS(=O)(=O)C1 (centres undefined)	0	23	0	0	0	0	0	0
CC1(C)NC(=O)N(CCOc2cccc(Cl)c2Cl)C1=O	0	18	0	0	0	0	0	0
COc1cc(/C=N/Nc2ccc(Cl)c(C(=O)O)c2)ccc1OC(=O)c1cccs1	0	21	0	0	0	0	61	0
COc1ccc(/C=C/C(=O)NC(=S)NNC(=O)c2cc(OC)c(OC)c(OC)c2)cc1	0	26	0	0	0	0	61	27
CCN1C(=O)c2ccc(C(=O)NCc3ccccc3)cc2C1=O	0	0	0	0	0	0	-	-
COc1ccc(C(=O)Cn2c(C)nc([N+](=O)[O-])c2Br)cc1	0	22	0	0	0	0	0	0
C=CCn1c(NS(=O)(=O)c2ccccc2)c(S(=O)(=O)c2ccc(C)cc2)c2nc3ccccc3nc21	0	22	-	-	-	0	52	0
SMILES	SENP8 block-1	HSP90 refold inh	SENP6 inh	SENP7 block	SENP8 block-2	SENP1 inh	HSP90 confirm	luciferase ctr
O=c1oc(Nc2ccc(F)cc2)nc2ccccc12	0	18	0	0	0	0	0	0
COC(=O)c1ccc(Cn2nc(C)cc2C)cc1	0	24	0	0	0	0	0	0
C/C(=N\Nc1ccc(C(=O)O)cc1)c1ccc(Br)cc1	0	46	0	0	0	0	78	67
O=[N+]([O-])c1cccnc1N/N=C/c1ccccc1O	0	22	93	97	87	0	0	0
Cc1ccc(C)c(OCC(=O)N/N=C/c2ccc(N3CCOCC3)cc2)c1	0	-	-	-	-	0	-	-
COC(=O)c1sc(NC(=S)NC(=O)c2cccc(C)c2)nc1C	0	22	0	0	0	0	0	0
CC1=NN(c2ccc(C(=O)O)cc2)C(=O)/C1=C\c1ccc(OC(=O)c2cccs2)cc1	61	26	0	0	0	0	0	17
O=C(CN1C(=O)c2cccnc2Oc2ccc(Cl)cc21)Nc1ccccc1F	0	36	0	0	0	0	0	0
COCCNC(=O)C1CCCN(Cc2ccc(-c3ccccc3)cc2)CC1 (centres undefined)	0	-	-	-	-	0	-	-
C#CCOCCOCCOCCNc1nc(N2CCN(C(=O)CCCCCCCCCCNC(=O)Cn3cc(CCCCCN)nn3)CC2)nc(N2CCN(C(=O)CCCCCCCCCCNC(=O)[C@H]([C@@H](C)CC)n3cc(CCCCCN)nn3)CC2)n1	0	-	0	0	0	0	-	-
CCOc1ccc(NC(=O)N2CCC(c3nc4ccccc4[nH]3)CC2)cc1	0	25	0	0	0	0	0	0
CCOc1cc(Br)cc(/C=N/NC(=O)c2cccnc2)c1O	0	0	0	0	0	0	-	-
COc1ccc(NC(=O)O/N=C/c2c(C)nn(C(C)(C)C)c2C)cc1	0	33	0	0	0	0	51	53
CCCCN(CCCC)S(=O)(=O)c1c(C)[nH]c(=O)[nH]c1=O	0	0	0	0	0	0	-	-
c1cncc(-c2nc3ccccc3[nH]2)c1	0	0	0	0	0	0	-	-
Cc1cc(F)ccc1S(=O)(=O)N1CCCOC1CNC(=O)C(=O)NC1CCCCC1 (centres undefined)	0	0	0	0	0	0	-	-
CC(=O)c1cccc(NC(=O)COC(=O)CCC(=O)c2cccs2)c1	0	-	0	0	0	0	-	-
Cc1ccc(C2(C)NC(=O)N(CC(=O)NCCN3C(=O)S/C(=C\c4cccnc4)C3=O)C2=O)cc1 (centres undefined)	0	-	-	-	-	0	-	-
CC(C)(C)/C(O)=C/c1nc2cc(Cl)ccc2oc1=O	0	80	0	0	0	0	81	0
CC(=O)Nc1ccc(S(=O)(=O)NC2=C(N3CCN(Cc4ccccc4)CC3)C(=O)c3ccccc3C2=O)cc1	0	0	-	-	-	0	-	-
COc1ccc(NCc2ccc3c(c2)OCO3)cc1Cl	0	0	0	0	0	0	-	-

Screening data as filed in PubChem BioAssay.
